Compounds with a hit are over-represented: about 2.4% of the library has one in this group of screens.
Yeast life ext: compounds extending yeast replicative lifespan, primary screen, S. cerevisiae, OD615; S. cerevisiae growth with nicotinamide; deaD strain in restrictive glucose medium; inhibition of the nicotinamide effect, % at 10 µM; actives 0.68% (n = 130,000);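 active means inhibition above a set limit, placed 3 SD over the median of all compounds, cut at about 26% in these data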
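Assay system: DeaD-strain S. cerevisiae. Medium: CSMM-D glucose medium, restrictive. Reagent: nicotinamide, 1.5 mM, co-present with compound. Compound: 10 µM single point, 0.25% DMSO. Schedule: culture preincubation 4 h, compound exposure 48 h, both 30 °C. Detection: absorbance at 615 nm.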
Measles CPE: compounds protecting cells from measles virus cytopathic effect, primary screen, measles RdRp inhibitor project, single point, MLSMR library, absorbance | protection (pct of control), % at 4 µM | actives 1.5% (n = 140,000) | Measles virus-infected cells, CPE protection | AID 841, 2007; in the data active means protection mostly above about 24%, no sharp cut-off; inactive means mostly below about 26%
Arbovirus anti: antivirals against arbovirus infection, primary screen, cell-based, full library, 10K replicate subset. actives 0.37% (n = 200,000). arbovirus infection cell-based antiviral screen. inhibition, % at 10 µM; in the data active means inhibition above about 30%
Efa HMGR inh: inhibitors of E. faecalis class II HMGR, primary screen, biochemical, Enterococcus faecalis; purified E. faecalis HMGR, NADPH absorbance 340 nm kinetic; actives 0.41% (n = 190,000); HMG-CoA reductase (Enterococcus faecalis, mvaE); inhibition, % at 10 µM; AID 1066, 2008;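 active means inhibition above a set limit, the median over all tested compounds plus 3 SD, cut at about 9.5% in these data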;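 further: enzyme runs in reverse so mevalonate oxidation gives rising NADPH absorbance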
Yeast growth inh: growth inhibitors of yeast BB579 in restrictive medium, primary screen, yeast lifespan-shortening project, S. cerevisiae; actives 0.51% (n = 140,000); AID 804, 2007; OD615, 48 h; inhibition, % at 10 µM;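 active means inhibition above a set limit, 3 SD over the mean compound inhibition, cut at about 44% in these data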
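Detection: OD615 turbidity measurement; Material: Saccharomyces cerevisiae DeaD strain BB579, replicative lifespan model yeast; Timing: 48 h exposure, 30 °C; Doses: single 10 µM dose; Medium: CSMM-D restrictive synthetic medium containing dextrose (glucose); Controls: amphotericin B at 10 µg/mL as positive control.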
Rad51 HR inh: human RAD51 strand exchange inhibitors, primary screen, biochemical, fluorescence; actives 0.085% (n = 200,000); inhibition, % at 10 µM; hRad51 DNA strand exchange, fluorescence dequenching; DNA repair protein RAD51 homolog 1 (Homo sapiens), Q06609;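 active means inhibition above 40% at the single screening dose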
Target sequence (Q06609 whole entry, looked up): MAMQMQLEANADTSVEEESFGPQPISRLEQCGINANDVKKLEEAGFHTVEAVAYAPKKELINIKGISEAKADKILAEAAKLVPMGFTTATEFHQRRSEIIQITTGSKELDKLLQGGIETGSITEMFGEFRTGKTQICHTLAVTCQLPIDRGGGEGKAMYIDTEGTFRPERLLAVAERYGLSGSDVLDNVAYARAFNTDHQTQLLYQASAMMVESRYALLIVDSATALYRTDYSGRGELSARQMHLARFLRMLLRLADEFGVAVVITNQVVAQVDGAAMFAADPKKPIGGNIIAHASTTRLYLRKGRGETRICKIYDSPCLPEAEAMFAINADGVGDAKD
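Material: human Rad51–ssDNA filaments; Probe or stimulus: labelled 47-mer dsDNA for strand exchange; Doses: single 10 µM dose; Incubation: 37 °C 15-min filament assembly, 30-min compound preincubation, 15-min exchange; Technique: FRET fluorescence dequenching, excitation 485 nm, emission 520 nm; Measure: Fluorescence-based percent inhibition, control- and blank-normalised; Benchmarks: plate control and blank wells.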
Numbers stand for hits; . = inactive; / = no result given; ! = not active in a repeat.

SMILES	Yeast life ext	Measles CPE	Arbovirus anti	Efa HMGR inh	Yeast growth inh	Rad51 HR inh
COc1ccc(-c2nc(NC(=O)c3n[nH]c(=O)c4ccccc34)sc2C)cc1	.	.	44	.	.	.
CCCCc1nn2c(N)c(/C=C3\C=Nc4ccccc43)c(=O)nc2s1	.	.	33	.	.	/
CC(C)OC(=O)Nc1ccc2c(c1)N(C(=O)N1CCN(C)CC1)c1ccccc1CC2	/	/	/	/	/	.
CC(OC(=O)c1ccc(NS(=O)(=O)c2ccc3[nH]c(=O)[nH]c3c2)cc1)C(=O)Nc1ccc(Cl)cc1 (configuration not stated)	/	/	.	.	/	.
COc1ccc(C/C(C)=N/NC(=O)c2ccc(Cl)cc2)cc1	/	/	.	10.3	/	.
CC(=O)Nc1ccc(NC(=O)C2CCCN2C(=O)Nc2ccc(F)c([N+](=O)[O-])c2)cc1 (configuration not stated)	/	/	.	.	/	.
CCc1ccc(C(=O)NCc2ccc(Cl)cc2)cc1	.	.	.	.	.	.
O=C1CN(C(=O)COC(=O)CCSc2ccccc2Cl)c2ccccc2N1	.	26.8	.	.	.	/
O=C(c1cnccn1)N1CCc2ccccc21	.	.	.	.	.	.
O=C1CN(C(=O)/C=C/c2ccc(Cl)cc2)c2ccccc2N1	/	/	31.0	.	/	.
CC(C)CCNC(=O)CN(C(=O)CCC(=O)Nc1ccccn1)c1ccc(F)c(Cl)c1	/	/	.	.	/	.
Cc1cccc(-n2c(CCCN3C(=O)c4ccccc4C3=O)nc3ccccc3c2=O)n1	.	.	.	.	.	/
COc1cc(OC)cc(C(=O)N[C@H](C(=O)OCC(=O)c2ccc3c(c2)NC(=O)CO3)C(C)C)c1	.	32	.	.	.	.
CCCNC(=O)C(=O)N/N=C/c1cccs1	.	50.1	.	.	.	/
CC(C)C(=O)Nc1ccc(NC(=O)c2ccco2)cn1	.	55.0	.	.	.	.
CC(=O)c1cc(C#N)c(SCC(=O)O)nc1C	.	.	.	.	.	.
O=c1c2ccccc2nc2c3ccccc3c3nncn3n12	.	.	.	.	82	.
CCOc1ccc(CNc2ccc3c(c2)nc(C)n3C)cc1	.	.	44	.	.	.
O=C(/C=C/c1ccco1)OCC1CCCN2CCCCC12 (configuration not stated)	/	/	.	.	/	.
Cn1ncc(Cl)c1C(=O)Nc1ccc(Cl)cn1	/	28.5	.	.	.	.
Cc1ccc(C2C=NN(c3ccccc3)C2=O)cc1 (configuration not stated)	/	/	.	10	/	.
O=C(Nc1cccnc1Oc1ccc(Cl)cc1)c1cccc2ccccc12	/	/	/	/	/	.
CCOc1cc(/C=N\NC(=O)OC(C)(C)C)ccc1OC(=O)c1ccco1	/	/	.	19.3	/	.
CCCCCOC(=O)C1C(c2ccccc2)C(C(=O)O)C1c1ccccc1 (configuration not stated)	32	.	.	.	.	/
COc1ccc(C/C(C)=N/NS(=O)(=O)c2ccc(Br)cc2)cc1	/	/	.	15.0	/	/
SMILES	Yeast life ext	Measles CPE	Arbovirus anti	Efa HMGR inh	Yeast growth inh	Rad51 HR inh
COc1cccc(N=c2oc3c(C)ncc(CO)c3cc2C(=O)Nc2ccccc2OC)c1	.	.	.	.	.	/
CCOC(=O)Cc1csc(NC(=O)c2c(O)c3ccccc3n(CC(C)C)c2=O)n1	69	.	.	.	.	.
CCOC(=O)CSc1nc2ccc(NC(=O)CSc3nnnn3Cc3ccccc3)cc2s1	/	.	.	.	.	.
Cc1ccc(S(=O)(=O)Cn2nnnc2C(C(C)C)N2CCN(C(=O)c3ccco3)CC2)cc1 (configuration not stated)	/	/	/	/	/	.
Cc1ccc(S(=O)(=O)c2nc(S(C)(=O)=O)sc2NCC2CCCO2)cc1 (configuration not stated)	.	.	.	.	.	.
COc1ccc2c(c1)S/C(=C\C(=O)c1ccncc1)N2C	.	.	.	.	92	.
Cc1cc(NC(=O)c2c(Cl)cnn2C)no1	.	.	.	.	.	.

High-throughput results deposited in PubChem BioAssay by several laboratories.
